Data as given in ChEMBL document CHEMBL1140952 (J Med Chem, 2009).
Converted amounts (≈) assume the structure as drawn. Each block holds one compound with its values, some of them ahead of it.

Assays:
[1] = Antiproliferative activity against Met-dependent human GTL16 cells after 72 hrs by MTS assay; type: functional, cell-based; conditions: GTL 16, 72 h
[2] = biological target: T1, Hepatocyte growth factor receptor (Homo sapiens, UniProt P08581); assay: Inhibition of MET
[3] = Protein binding in Sprague-Dawley rat; type: ADME, organism-based; conditions: in vivo, read-out: PB
[4] = biological target: Serine/threonine-protein kinase pim-1 (Homo sapiens, UniProt P11309); assay: Inhibition of pim1
[5] = Inhibition of PKA
[6] = Antiproliferative activity against Met-driven human U87 cells after 72 hrs by MTS assay; type: functional, cell-based, U-87MG ATCC; conditions: U-87 MG
[7] = biological target: Platelet-derived growth factor receptor beta (Homo sapiens, UniProt P09619); assay: Inhibition of PDGFRbeta by cellular proliferation assay
[8] = biological target: Serine/threonine-protein kinase PLK1 (Homo sapiens, UniProt P53350); assay: Inhibition of plk1/3
[9] = biological target: Macrophage-stimulating protein receptor (Homo sapiens, UniProt Q04912); assay: Inhibition of Ron
Macrophage-stimulating protein receptor, sequence (Q04912 25-304 limits assumed): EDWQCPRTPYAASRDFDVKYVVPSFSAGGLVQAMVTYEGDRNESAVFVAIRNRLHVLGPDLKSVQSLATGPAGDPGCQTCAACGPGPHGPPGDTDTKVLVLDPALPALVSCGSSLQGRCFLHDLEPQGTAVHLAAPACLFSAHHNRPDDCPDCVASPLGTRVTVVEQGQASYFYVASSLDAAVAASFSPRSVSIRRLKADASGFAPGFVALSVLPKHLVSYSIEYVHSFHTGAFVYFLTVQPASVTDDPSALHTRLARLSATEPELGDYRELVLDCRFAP
Macrophage-stimulating protein receptor, sequence (Q04912 310-1400 limits assumed): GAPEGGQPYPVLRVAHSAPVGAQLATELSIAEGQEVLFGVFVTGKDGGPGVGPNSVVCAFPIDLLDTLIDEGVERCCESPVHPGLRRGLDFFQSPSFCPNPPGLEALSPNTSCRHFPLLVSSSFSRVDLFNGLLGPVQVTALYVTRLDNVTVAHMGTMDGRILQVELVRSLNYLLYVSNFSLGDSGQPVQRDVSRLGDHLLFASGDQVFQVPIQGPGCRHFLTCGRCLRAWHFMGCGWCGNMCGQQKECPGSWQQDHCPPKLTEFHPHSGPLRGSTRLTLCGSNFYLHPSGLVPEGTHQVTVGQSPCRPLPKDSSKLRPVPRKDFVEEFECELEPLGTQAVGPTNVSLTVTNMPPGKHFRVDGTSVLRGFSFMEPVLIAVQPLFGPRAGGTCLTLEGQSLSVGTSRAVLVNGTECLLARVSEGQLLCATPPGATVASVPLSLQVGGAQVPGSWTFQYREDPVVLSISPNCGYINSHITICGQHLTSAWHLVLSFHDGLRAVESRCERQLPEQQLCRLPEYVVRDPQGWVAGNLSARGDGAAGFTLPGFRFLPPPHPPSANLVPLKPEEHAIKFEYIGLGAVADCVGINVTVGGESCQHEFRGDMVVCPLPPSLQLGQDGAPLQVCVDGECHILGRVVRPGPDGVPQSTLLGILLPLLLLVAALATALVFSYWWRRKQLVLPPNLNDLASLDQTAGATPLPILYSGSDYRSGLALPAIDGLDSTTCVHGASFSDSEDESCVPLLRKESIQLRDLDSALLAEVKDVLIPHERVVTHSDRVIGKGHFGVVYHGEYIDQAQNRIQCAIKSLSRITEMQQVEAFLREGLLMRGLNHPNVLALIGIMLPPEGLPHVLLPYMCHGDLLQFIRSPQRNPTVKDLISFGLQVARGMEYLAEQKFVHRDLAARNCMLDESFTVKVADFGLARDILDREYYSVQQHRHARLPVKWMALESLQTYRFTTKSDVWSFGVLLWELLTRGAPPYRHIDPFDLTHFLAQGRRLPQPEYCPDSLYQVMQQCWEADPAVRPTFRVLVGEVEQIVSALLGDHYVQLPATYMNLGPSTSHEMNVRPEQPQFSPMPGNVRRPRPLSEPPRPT

[10] = biological target: BDNF/NT-3 growth factors receptor (Homo sapiens, UniProt Q16620); assay: Inhibition of TrkB
BDNF/NT-3 growth factors receptor, sequence (Q16620 whole entry): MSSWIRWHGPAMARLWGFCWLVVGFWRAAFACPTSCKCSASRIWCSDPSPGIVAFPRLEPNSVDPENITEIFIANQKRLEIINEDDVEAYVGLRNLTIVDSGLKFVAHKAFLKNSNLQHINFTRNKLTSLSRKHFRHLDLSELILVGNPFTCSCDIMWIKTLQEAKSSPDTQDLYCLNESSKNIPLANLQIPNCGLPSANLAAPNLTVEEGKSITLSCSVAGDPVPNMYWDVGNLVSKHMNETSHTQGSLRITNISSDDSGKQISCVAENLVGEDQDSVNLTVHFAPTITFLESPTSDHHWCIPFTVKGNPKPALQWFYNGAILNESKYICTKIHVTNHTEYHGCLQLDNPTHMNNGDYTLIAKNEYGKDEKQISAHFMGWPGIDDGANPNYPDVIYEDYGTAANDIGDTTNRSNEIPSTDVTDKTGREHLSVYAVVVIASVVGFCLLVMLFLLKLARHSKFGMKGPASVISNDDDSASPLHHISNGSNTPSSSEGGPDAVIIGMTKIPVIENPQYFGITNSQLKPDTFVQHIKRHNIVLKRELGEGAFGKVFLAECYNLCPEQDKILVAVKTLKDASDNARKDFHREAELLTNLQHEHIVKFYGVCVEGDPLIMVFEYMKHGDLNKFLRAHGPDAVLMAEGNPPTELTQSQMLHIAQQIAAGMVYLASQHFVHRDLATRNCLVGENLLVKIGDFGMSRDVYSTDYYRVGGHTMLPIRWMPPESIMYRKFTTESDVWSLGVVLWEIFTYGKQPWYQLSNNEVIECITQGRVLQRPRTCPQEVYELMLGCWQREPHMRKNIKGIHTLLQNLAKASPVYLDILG

[11] = Oral bioavailability in BALB/c mouse at 10 mg/kg; type: ADME, organism-based; conditions: in vivo
How it was run: (§1)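 In-life PK: single iv and oral doses given in 70% PEG400-30% water, orally as a solution formulation. Mouse values are averages of six animals and rat values of three. Dog values are averages of two or three animals per route. Plasma Cmax, Tmax, AUC0-24h, iv t1/2, Cl, Vss and oral bioavailability were derived.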

[12] = biological target: Inhibitor of NF-kappa-B kinase alpha/beta (Homo sapiens, UniProt O14920+O15111); assay: Inhibition of IKK1/2
[13] = biological target: High affinity nerve growth factor receptor (Homo sapiens, UniProt P04629); assay: Inhibition of TrkA
High affinity nerve growth factor receptor, sequence (P04629 whole entry): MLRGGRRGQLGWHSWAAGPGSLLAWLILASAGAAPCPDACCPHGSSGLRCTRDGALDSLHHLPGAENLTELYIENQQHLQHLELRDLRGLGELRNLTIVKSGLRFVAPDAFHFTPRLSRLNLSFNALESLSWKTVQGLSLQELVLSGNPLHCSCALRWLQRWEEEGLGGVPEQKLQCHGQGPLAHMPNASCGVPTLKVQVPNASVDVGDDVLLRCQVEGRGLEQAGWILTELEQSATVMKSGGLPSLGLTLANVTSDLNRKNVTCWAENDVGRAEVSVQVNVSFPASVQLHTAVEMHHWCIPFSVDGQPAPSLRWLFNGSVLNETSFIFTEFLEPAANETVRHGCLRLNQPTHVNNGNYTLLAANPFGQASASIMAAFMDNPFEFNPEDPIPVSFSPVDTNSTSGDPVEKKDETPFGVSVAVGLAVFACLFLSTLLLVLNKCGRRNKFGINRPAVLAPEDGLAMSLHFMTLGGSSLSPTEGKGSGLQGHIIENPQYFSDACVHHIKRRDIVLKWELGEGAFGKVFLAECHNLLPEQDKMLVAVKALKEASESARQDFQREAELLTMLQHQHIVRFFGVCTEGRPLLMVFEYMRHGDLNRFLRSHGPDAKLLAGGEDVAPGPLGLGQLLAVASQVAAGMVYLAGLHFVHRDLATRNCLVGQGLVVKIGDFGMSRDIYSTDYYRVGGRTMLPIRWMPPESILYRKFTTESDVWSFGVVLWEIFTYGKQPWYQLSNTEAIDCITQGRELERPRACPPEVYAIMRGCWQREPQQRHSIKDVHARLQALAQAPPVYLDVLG

[14] = Tmax in BALB/c mouse at 10 mg/kg, po; type: ADME, organism-based; parameters: dose 10 mg/kg, route oral; conditions: in vivo; how it was run: as §1
[15] = Volume of distribution at steady state in Beagle dog at 1 mg/kg, iv; type: ADME, organism-based, Canis lupus familiaris; parameters: dose 1 mg/kg, route intravenous; conditions: in vivo, read-out: Vdss; how it was run: as §1
[16] = Antitumor activity in human GTL16 cells xenografted athymic mouse at 25 mg/kg, po administered once daily for 14 days; type: functional; conditions: GTL 16, 336 h, read-out: TGI
[17] = biological target: Mitogen-activated protein kinase 14 (Homo sapiens, UniProt Q16539); assay: Inhibition of p38alpha
[18] = Volume of distribution at steady state in BALB/c mouse at 5 mg/kg, iv; type: ADME, organism-based; parameters: dose 5 mg/kg, route intravenous; conditions: in vivo, read-out: Vdss; how it was run: as §1
[19] = Volume of distribution at steady state in Sprague-Dawley rat at 5 mg/kg, iv; type: ADME, organism-based; parameters: dose 5 mg/kg, route intravenous; conditions: in vivo, read-out: Vdss; how it was run: as §1
[20] = biological target: Tyrosine-protein kinase receptor TYRO3 (Homo sapiens, UniProt Q06418); assay: Inhibition of Tyro3
[21] = Cmax in human GTL16 cells xenografted athymic mouse at 50 mg/kg, po; type: ADME, organism-based; parameters: dose 50 mg/kg, route oral; conditions: in vivo
How it was run: (§2)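 GTL-16 human gastric carcinoma cells were implanted subcutaneously in athymic mice and tumors staged to about 125 mm³. The compound was then given orally once daily for 14 consecutive days. Drug exposure (Cmax, AUC0-24h) was measured at the dose levels. Toxicity was judged by weight loss or morbidity.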

[22] = biological target: Tyrosine-protein kinase Mer (Homo sapiens, UniProt Q12866); assay: Inhibition of Mer
[23] = Aqueous solubility at pH 1.0; type: physicochemical
[24] = tested on: NCI-N87; assay: Antiproliferative activity against Met-independent human NCI-N87 cells after 72 hrs by MTS assay; type: functional, cell-based; conditions: NCI-N87, 72 h
[25] = tested on: Mus musculus; assay: Toxicity in human GTL16 cells xenografted athymic mouse assessed as weight loss/morbidity at 6.25 mg/kg, po; type: organism-based; parameters: dose 6.25 mg/kg, route oral; conditions: in vivo; how it was run: as §2
[26] = tested on: Canis familiaris; assay: Cmax in Beagle dog at 5 mg/kg, po; type: ADME, organism-based, Canis lupus familiaris; parameters: dose 5 mg/kg, route oral; conditions: in vivo; how it was run: as §1
[27] = tested on: Mus musculus; assay: Toxicity in human GTL16 cells xenografted athymic mouse assessed as weight loss/morbidity at 50 mg/kg, po; type: organism-based; parameters: dose 50 mg/kg, route oral; conditions: in vivo; how it was run: as §2
[28] = Clearance in BALB/c mouse at 5 mg/kg, iv; type: ADME, organism-based; parameters: dose 5 mg/kg, route intravenous; conditions: in vivo; how it was run: as §1
[29] = Antitumor activity in human GTL16 cells xenografted athymic mouse at 50 mg/kg, po administered once daily for 14 days; type: functional; conditions: GTL 16, 336 h, read-out: TGI
[30] = tested on: NCI-H1993; assay: Antiproliferative activity against Met-dependent human NCI-H1993 cells after 72 hrs by MTS assay; type: functional, cell-based; conditions: NCI-H1993, 72 h
[31] = tested on: Mus musculus; assay: Toxicity in human GTL16 cells xenografted athymic mouse assessed as weight loss/morbidity at 25 mg/kg, po; type: organism-based; parameters: dose 25 mg/kg, route oral; conditions: in vivo; how it was run: as §2
[32] = biological target: Aurora kinase B (Homo sapiens, UniProt Q96GD4); assay: Inhibition of Aurora B
[33] = biological target: Ephrin type-A receptor 3 (Homo sapiens, UniProt P29320); assay: Inhibition of Epha3 by Ambit binding assay
[34] = Tmax in Beagle dog at 5 mg/kg, po; type: ADME, organism-based, Canis lupus familiaris; parameters: dose 5 mg/kg, route oral; conditions: in vivo; how it was run: as §1
[35] = biological target: MAP kinase-activated protein kinase 2 (Homo sapiens, UniProt P49137); assay: Inhibition of MK2
[36] = Half life in Beagle dog at 1 mg/kg, iv; type: ADME, organism-based, Canis lupus familiaris; parameters: dose 1 mg/kg, route intravenous; conditions: in vivo; how it was run: as §1
[37] = Protein binding in BALB/c mouse; type: ADME, organism-based; conditions: in vivo, read-out: PB
[38] = AUC (0 to 24 hrs) in human GTL16 cells xenografted athymic mouse at 6.25 mg/kg, po; type: ADME, organism-based; parameters: time < 24 hr, dose 6.25 mg/kg, route oral; conditions: in vivo; how it was run: as §2
[39] = Inhibition of CDK2E
[40] = Half life in BALB/c mouse at 5 mg/kg, iv; type: ADME, organism-based; parameters: dose 5 mg/kg, route intravenous; conditions: in vivo; how it was run: as §1
[41] = Antitumor activity in human GTL16 cells xenografted athymic mouse at 6.25 mg/kg, po administered once daily for 14 days; type: functional; conditions: GTL 16, 336 h, read-out: TGI
[42] = tested on: Rattus norvegicus; assay: Cmax in Sprague-Dawley rat at 10 mg/kg, po; type: ADME, organism-based; parameters: dose 10 mg/kg, route oral; conditions: in vivo; how it was run: as §1
[43] = biological target: T1, Hepatocyte growth factor receptor; assay: Inhibition of Met phosphorylation in human GTL16 cells after 30 mins; type: cell-based
How it was run: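 Human GTL-16 gastric carcinoma cells were incubated with compound for 30 min, then lysed. Phospho-Met protein levels in the lysates were assessed across a range of concentrations.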

[44] = AUC (0 to 24 hrs) in human GTL16 cells xenografted athymic mouse at 50 mg/kg, po; type: ADME, organism-based; parameters: time < 24 hr, dose 50 mg/kg, route oral; conditions: in vivo; how it was run: as §2
[45] = Half life in Sprague-Dawley rat at 5 mg/kg, iv; type: ADME, organism-based; parameters: dose 5 mg/kg, route intravenous; conditions: in vivo; how it was run: as §1
[46] = biological target: Proto-oncogene tyrosine-protein kinase Src (Homo sapiens, UniProt P12931); assay: Inhibition of Src by Ambit binding assay
Proto-oncogene tyrosine-protein kinase Src, sequence (P12931 2-536 limits assumed): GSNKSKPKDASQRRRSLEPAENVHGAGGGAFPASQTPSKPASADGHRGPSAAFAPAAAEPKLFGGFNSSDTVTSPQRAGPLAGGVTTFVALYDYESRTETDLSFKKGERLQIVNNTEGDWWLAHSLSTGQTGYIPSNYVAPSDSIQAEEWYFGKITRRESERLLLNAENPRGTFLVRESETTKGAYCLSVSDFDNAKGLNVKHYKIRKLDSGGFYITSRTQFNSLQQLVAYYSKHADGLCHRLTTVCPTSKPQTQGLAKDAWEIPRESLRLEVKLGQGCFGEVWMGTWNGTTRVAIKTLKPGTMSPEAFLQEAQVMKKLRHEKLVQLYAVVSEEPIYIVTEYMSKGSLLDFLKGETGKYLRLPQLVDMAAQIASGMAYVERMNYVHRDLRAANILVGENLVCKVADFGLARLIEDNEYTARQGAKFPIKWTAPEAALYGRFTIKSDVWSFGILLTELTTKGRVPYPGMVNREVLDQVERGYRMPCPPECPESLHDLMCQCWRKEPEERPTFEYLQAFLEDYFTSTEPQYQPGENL

[47] = tested on: Mus musculus; assay: Cmax in BALB/c mouse at 10 mg/kg, po; type: ADME, organism-based; parameters: dose 10 mg/kg, route oral; conditions: in vivo; how it was run: as §1
[48] = Cmax in human GTL16 cells xenografted athymic mouse at 6.25 mg/kg, po; type: ADME, organism-based; parameters: dose 6.25 mg/kg, route oral; conditions: in vivo; how it was run: as §2
[49] = biological target: Tyrosine-protein kinase Blk (Homo sapiens, UniProt P51451); assay: Inhibition of Blk by Ambit binding assay
[50] = biological target: Vascular endothelial growth factor receptor 2 (Homo sapiens, UniProt P35968); assay: Inhibition of VEGFR2
[51] = Tmax in Sprague-Dawley rat at 10 mg/kg, po; type: ADME, organism-based; parameters: dose 10 mg/kg, route oral; conditions: in vivo; how it was run: as §1
[52] = Clearance in Sprague-Dawley rat at 5 mg/kg, iv; type: ADME, organism-based; parameters: dose 5 mg/kg, route intravenous; conditions: in vivo; how it was run: as §1
[53] = Protein binding in Beagle dog; type: ADME, organism-based, Canis lupus familiaris; conditions: in vivo, read-out: PB
[54] = Clearance in Beagle dog at 1 mg/kg, iv; type: ADME, organism-based, Canis lupus familiaris; parameters: dose 1 mg/kg, route intravenous; conditions: in vivo; how it was run: as §1
[55] = Oral bioavailability in Beagle dog at 5 mg/kg; type: ADME, organism-based, Canis lupus familiaris; conditions: in vivo; how it was run: as §1
[56] = Oral bioavailability in Sprague-Dawley rat at 10 mg/kg; type: ADME, organism-based; conditions: in vivo; how it was run: as §1

T1 sequence (P08581 whole entry): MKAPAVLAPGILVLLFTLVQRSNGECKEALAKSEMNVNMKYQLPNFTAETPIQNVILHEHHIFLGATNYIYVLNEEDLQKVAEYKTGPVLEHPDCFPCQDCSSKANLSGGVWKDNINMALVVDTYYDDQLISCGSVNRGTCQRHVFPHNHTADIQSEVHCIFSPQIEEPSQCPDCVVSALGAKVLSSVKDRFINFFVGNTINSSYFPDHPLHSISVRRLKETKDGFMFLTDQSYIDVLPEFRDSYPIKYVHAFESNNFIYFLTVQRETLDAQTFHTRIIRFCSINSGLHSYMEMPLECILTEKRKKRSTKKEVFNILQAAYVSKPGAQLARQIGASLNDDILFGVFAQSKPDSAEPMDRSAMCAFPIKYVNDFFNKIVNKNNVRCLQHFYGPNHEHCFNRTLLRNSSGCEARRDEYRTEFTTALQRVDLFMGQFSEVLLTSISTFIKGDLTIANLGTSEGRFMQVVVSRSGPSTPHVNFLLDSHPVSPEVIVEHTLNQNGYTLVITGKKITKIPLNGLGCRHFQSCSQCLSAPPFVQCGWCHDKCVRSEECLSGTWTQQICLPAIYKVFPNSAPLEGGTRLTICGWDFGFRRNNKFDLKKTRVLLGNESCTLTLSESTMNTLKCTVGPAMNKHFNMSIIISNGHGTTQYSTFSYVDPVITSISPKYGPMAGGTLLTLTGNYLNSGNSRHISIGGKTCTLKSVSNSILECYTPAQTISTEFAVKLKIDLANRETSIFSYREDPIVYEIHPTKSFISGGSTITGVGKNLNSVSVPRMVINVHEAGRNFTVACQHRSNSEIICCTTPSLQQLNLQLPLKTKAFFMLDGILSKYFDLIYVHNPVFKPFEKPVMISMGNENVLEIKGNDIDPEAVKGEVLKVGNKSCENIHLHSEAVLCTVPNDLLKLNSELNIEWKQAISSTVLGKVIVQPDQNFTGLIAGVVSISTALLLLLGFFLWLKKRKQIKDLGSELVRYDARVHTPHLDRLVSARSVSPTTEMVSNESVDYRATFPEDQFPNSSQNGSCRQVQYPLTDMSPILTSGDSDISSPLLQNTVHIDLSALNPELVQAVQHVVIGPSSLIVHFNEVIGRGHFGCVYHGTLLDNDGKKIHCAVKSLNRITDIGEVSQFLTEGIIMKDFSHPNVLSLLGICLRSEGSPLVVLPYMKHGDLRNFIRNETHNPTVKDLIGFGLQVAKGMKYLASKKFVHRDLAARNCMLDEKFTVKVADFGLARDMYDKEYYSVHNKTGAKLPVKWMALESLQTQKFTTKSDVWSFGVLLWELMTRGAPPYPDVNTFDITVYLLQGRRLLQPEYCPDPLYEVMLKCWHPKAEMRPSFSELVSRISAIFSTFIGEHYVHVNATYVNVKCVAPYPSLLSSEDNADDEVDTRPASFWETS

SMILES: O=C(Nc1ccc(Oc2ccnc3[nH]ccc23)c(F)c1)c1cccn(-c2ccc(F)cc2)c1=O
- IC50 [1]: 60 nM

SMILES: CN1CCN(Cc2c(Oc3ccc(NC(=O)c4cccn(-c5ccc(F)cc5)c4=O)cc3F)ccnc2N)CC1
- IC50 [1]: 2800 nM
- IC50 [2]: 5.9 nM

SMILES: Nc1cc(Oc2ccc(NC(=O)c3cccn(-c4ccc(F)cc4)c3=O)cc2F)ccn1
- IC50 [1]: 170 nM
- IC50 [2]: 4.5 nM

Further lines, with some results ahead:

- IC50 [2]: 3.4 nM
SMILES: Nc1nccc(Oc2ccc(NC(=O)c3cccn(-c4ccc(F)cc4)c3=O)cc2F)c1CO
- IC50 [1]: 280 nM

- IC50 [2]: 2.7 nM
SMILES: Nc1nccc(Oc2ccc(NC(=O)c3cccn(-c4ccc(F)cc4)c3=O)cc2F)c1C#CCO
- IC50 [1]: 23 nM

- fraction unbound [3]: < 0.01
- IC50 [4]: > 2000 nM
- IC50 [5]: 550 nM
- IC50 [7]: 1000 nM
- IC50 [8]: > 2000 nM
- IC50 [9]: 1.8 nM
- IC50 [10]: 190 nM
- bioavailability [11]: 100%
- IC50 [12]: > 2000 nM
- IC50 [13]: 290 nM
- Tmax [14]: 0.5 h
- Vd [15]: 0.2 L/kg
- IC50 [17]: > 2000 nM
- Vd [18]: 1.2 L/kg
- Vd [19]: 1 L/kg
- IC50 [20]: 4.3 nM
- Cmax [21]: 43.7 µM
- IC50 [22]: 14 nM
- solubility [23]: 400 µg/mL (≈ 780 µM)
- Cmax [26]: 29 µM
- clearance [28]: 4.4 mL/min/kg
- IC50 [30]: 150 nM
- IC50 [32]: 78 nM
- IC50 [33]: > 500 nM
- Tmax [34]: 2.3 h
- IC50 [35]: > 2000 nM
- half-life [36]: 4.9 h
- fraction unbound [37]: < 0.01
- AUC(0-t) at 24 h [38]: 37 µM·h
- IC50 [39]: > 2000 nM
- half-life [40]: 4.5 h
- Cmax [42]: 8.7 µM
- IC50 [43]: 20 nM
- IC50 [2]: 3.9 nM
- AUC(0-t) at 24 h [44]: 567 µM·h
- half-life [45]: 4.8 h
- IC50 [46]: > 500 nM
- Cmax [47]: 17.6 µM
- Cmax [48]: 4.5 µM
- IC50 [49]: > 500 nM
- IC50 [50]: 180 nM
- Tmax [51]: 1.7 h
- clearance [52]: 12.1 mL/min/kg
- fraction unbound [53]: < 0.01
- clearance [54]: 0.82 mL/min/kg
- bioavailability [55]: 100%
- bioavailability [56]: 100%
SMILES: CCOc1ccn(-c2ccc(F)cc2)c(=O)c1C(=O)Nc1ccc(Oc2ccnc(N)c2Cl)c(F)c1 [BMS-777607]
- IC50 [6]: 160 nM
- inhibition in vivo at 25 mg/kg [16]: 95%
- IC50 [24]: > 10000 nM
- Activity [25]: Non-toxic
- Activity [27]: Non-toxic
- inhibition in vivo at 50 mg/kg [29]: 102%
- IC50 [1]: 100 nM
- Activity [31]: Non-toxic
- inhibition in vivo at 6.25 mg/kg [41]: 66%
